In ChEMBL document CHEMBL4808175 (J Med Chem, 2021):
pEC50, pIC50: −log10 of the molar value.

Experiments:
[1] = target: T1, cGMP-specific 3',5'-cyclic phosphodiesterase (Homo sapiens, UniProt O76074); assay: Inhibition of recombinant full length GST-tagged PDE5A1 (unknown origin) expressed in baculovirus infected Sf9 insect cells using TAMRA-cGMP as substrate incubated for 1.5 hrs by IMAP-FP assay
[2] = target: T2, cGMP-inhibited 3',5'-cyclic phosphodiesterase 3A (Homo sapiens, UniProt Q14432); assay: Inhibition of recombinant GST-tagged PDE3A (669 to end residues) (unknown origin) expressed in baculovirus infected Sf9 insect cells using TAMRA-cGMP as substrate incubated for 1.5 hrs by IMAP-FP assay
Procedure, shortened: (§1)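 PDE enzymes incubated with compound or vehicle and 50 nM TAMRA-cGMP or FAM-cAMP substrate for 1.5 h at 30 °C. Activity read by IMAP fluorescence polarization. IC50 from 10 concentrations, at least two replicates each, fitted by four-parameter logistic. Dose–response repeated at least twice; mean of at least two experiments.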

[3] = target: T3, cAMP and cAMP-inhibited cGMP 3',5'-cyclic phosphodiesterase 10A (Homo sapiens, UniProt Q9Y233); assay: Inhibition of recombinant GST-tagged full length PDE10A2 (unknown origin) expressed in baculovirus infected Sf9 insect cells using FAM-cAMP as substrate incubated for 1.5 hrs by IMAP-FP assay; procedure, shortened: as §1
[4] = target: T4, cGMP-dependent 3',5'-cyclic phosphodiesterase (Homo sapiens, UniProt O00408); assay: Inhibition of recombinant full length GST-tagged PDE2A (unknown origin) expressed in baculovirus infected Sf9 insect cells using TAMRA-cGMP as substrate incubated for 1.5 hrs by IMAP-FP assay; procedure, shortened: as §1
[5] = target: 3',5'-cyclic-AMP phosphodiesterase 4B (Homo sapiens, UniProt Q07343); assay: Inhibition of recombinant full length GST-tagged PDE4B2 (unknown origin) expressed in baculovirus infected Sf9 insect cells using FAM-cAMP as substrate incubated for 1.5 hrs by IMAP-FP assay; procedure, shortened: as §1
[6] = target: High affinity 3',5'-cyclic-AMP phosphodiesterase 7A (Homo sapiens, UniProt Q13946); assay: Inhibition of recombinant GST-tagged PDE7A (122 to end residues) (unknown origin) expressed in baculovirus infected Sf9 insect cells using FAM-cAMP as substrate incubated for 1.5 hrs by IMAP-FP assay; procedure, shortened: as §1
Homo sapiens [7] = organism: Homo sapiens; assay: Selectivity ratio of IC50 for recombinant full length GST-tagged PDE6C (unknown origin) expressed in baculovirus infected Sf9 insect cells to IC50 for recombinant full length GST-tagged PDE5A1 (unknown origin) expressed in baculovirus infected Sf9 insect cells using TAMRA-cGMP as substrate incubated for 1.5 hrs by IMAP-FP assay using TAMRA-cGMP as substrate incubated for 1.5 hrs by IMAP-FP assay
[8] = target: T5, Dual 3',5'-cyclic-AMP and -GMP phosphodiesterase 11A (Homo sapiens, UniProt Q9HCR9); assay: Inhibition of recombinant GST-tagged full length PDE11A4 (unknown origin) expressed in baculovirus infected Sf9 insect cells using FAM-cAMP as substrate incubated for 1.5 hrs by IMAP-FP assay; procedure, shortened: as §1
[9] = target: T6, Dual specificity calcium/calmodulin-dependent 3',5'-cyclic nucleotide phosphodiesterase 1A (Homo sapiens, UniProt P54750); assay: Inhibition of recombinant full length GST-tagged PDE1A (unknown origin) expressed in baculovirus infected Sf9 insect cells using TAMRA-cGMP as substrate incubated for 1.5 hrs by IMAP-FP assay; procedure, shortened: as §1
[10] = target: T2, cGMP-inhibited 3',5'-cyclic phosphodiesterase 3A; assay: Inhibition of recombinant GST-tagged PDE3A (669 to end residues) (unknown origin) expressed in baculovirus infected Sf9 insect cells using FAM-cAMP as substrate incubated for 1.5 hrs by IMAP-FP assay; procedure, shortened: as §1
[11] = target: T6, Dual specificity calcium/calmodulin-dependent 3',5'-cyclic nucleotide phosphodiesterase 1A; assay: Inhibition of recombinant full length GST-tagged PDE1A (unknown origin) expressed in baculovirus infected Sf9 insect cells using FAM-cAMP as substrate incubated for 1.5 hrs by IMAP-FP assay; procedure, shortened: as §1
[12] = target: High affinity cAMP-specific and IBMX-insensitive 3',5'-cyclic phosphodiesterase 8A (Homo sapiens, UniProt O60658); assay: Inhibition of recombinant GST-tagged full length PDE8A1 (unknown origin) expressed in baculovirus infected Sf9 insect cells using FAM-cAMP as substrate incubated for 1.5 hrs by IMAP-FP assay; procedure, shortened: as §1
[13] = target: Cone cGMP-specific 3',5'-cyclic phosphodiesterase subunit alpha' (Homo sapiens, UniProt P51160); assay: Inhibition of recombinant full length GST-tagged PDE6C (unknown origin) expressed in baculovirus infected Sf9 insect cells using TAMRA-cGMP as substrate incubated for 1.5 hrs by IMAP-FP assay; procedure, shortened: as §1
[14] = target: High affinity cGMP-specific 3',5'-cyclic phosphodiesterase 9A (Homo sapiens, UniProt O76083); assay: Inhibition of recombinant GST-tagged full length PDE9A2 (unknown origin) expressed in baculovirus infected Sf9 insect cells using substrate incubated for 1.5 hrs by IMAP-FP assay
[15] = target: T5, Dual 3',5'-cyclic-AMP and -GMP phosphodiesterase 11A; assay: Inhibition of recombinant GST-tagged full length PDE11A4 (unknown origin) expressed in baculovirus infected Sf9 insect cells using TAMRA-cGMP as substrate incubated for 1.5 hrs by IMAP-FP assay; procedure, shortened: as §1
[16] = target: T4, cGMP-dependent 3',5'-cyclic phosphodiesterase; assay: Inhibition of recombinant full length GST-tagged PDE2A (unknown origin) expressed in baculovirus infected Sf9 insect cells using FAM-cAMP as substrate incubated for 1.5 hrs by IMAP-FP assay; procedure, shortened: as §1
Homo sapiens [17] = organism: Homo sapiens; assay: Selectivity ratio of IC50 for recombinant GST-tagged full length PDE11A4 (unknown origin) expressed in baculovirus infected Sf9 insect cells to IC50 for recombinant full length GST-tagged PDE5A1 (unknown origin) expressed in baculovirus infected Sf9 insect cells using TAMRA-cGMP as substrate incubated for 1.5 hrs by IMAP-FP assay using TAMRA-cGMP as substrate incubated for 1.5 hrs by IMAP-FP assay
[18] = target: T1, cGMP-specific 3',5'-cyclic phosphodiesterase; assay: Inhibition of PDE5A in HEK293 cells stably transfected with cGMP biosensor assessed as increase in SNP-induced intracellular cGMP level measured after 90 mins by luminescence assay; format: cell-based
[19] = target: T3, cAMP and cAMP-inhibited cGMP 3',5'-cyclic phosphodiesterase 10A; assay: Inhibition of recombinant GST-tagged full length PDE10A2 (unknown origin) expressed in baculovirus infected Sf9 insect cells using TAMRA-cGMP as substrate incubated for 1.5 hrs by IMAP-FP assay; procedure, shortened: as §1

Chain of 3',5'-cyclic-AMP phosphodiesterase 4B (Q07343 whole entry): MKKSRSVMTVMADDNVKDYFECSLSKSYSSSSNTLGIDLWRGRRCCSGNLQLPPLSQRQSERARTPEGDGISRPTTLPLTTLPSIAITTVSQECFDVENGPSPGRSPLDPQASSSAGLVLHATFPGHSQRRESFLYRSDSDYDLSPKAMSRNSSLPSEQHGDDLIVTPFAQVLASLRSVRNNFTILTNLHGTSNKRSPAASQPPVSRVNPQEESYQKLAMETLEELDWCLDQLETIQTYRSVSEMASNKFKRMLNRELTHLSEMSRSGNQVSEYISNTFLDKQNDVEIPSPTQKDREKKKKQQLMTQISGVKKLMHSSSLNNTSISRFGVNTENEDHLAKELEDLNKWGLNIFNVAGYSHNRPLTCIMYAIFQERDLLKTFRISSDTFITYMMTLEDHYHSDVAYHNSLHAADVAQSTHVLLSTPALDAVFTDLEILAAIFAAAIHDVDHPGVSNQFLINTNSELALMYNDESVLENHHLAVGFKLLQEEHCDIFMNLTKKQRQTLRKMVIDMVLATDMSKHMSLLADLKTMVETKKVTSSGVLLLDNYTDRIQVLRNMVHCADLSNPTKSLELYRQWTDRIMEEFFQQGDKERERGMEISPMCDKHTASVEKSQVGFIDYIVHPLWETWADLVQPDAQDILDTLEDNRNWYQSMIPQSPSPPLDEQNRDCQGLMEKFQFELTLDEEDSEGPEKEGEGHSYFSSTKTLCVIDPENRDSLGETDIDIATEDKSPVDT
T2 sequence (Q14432 whole entry): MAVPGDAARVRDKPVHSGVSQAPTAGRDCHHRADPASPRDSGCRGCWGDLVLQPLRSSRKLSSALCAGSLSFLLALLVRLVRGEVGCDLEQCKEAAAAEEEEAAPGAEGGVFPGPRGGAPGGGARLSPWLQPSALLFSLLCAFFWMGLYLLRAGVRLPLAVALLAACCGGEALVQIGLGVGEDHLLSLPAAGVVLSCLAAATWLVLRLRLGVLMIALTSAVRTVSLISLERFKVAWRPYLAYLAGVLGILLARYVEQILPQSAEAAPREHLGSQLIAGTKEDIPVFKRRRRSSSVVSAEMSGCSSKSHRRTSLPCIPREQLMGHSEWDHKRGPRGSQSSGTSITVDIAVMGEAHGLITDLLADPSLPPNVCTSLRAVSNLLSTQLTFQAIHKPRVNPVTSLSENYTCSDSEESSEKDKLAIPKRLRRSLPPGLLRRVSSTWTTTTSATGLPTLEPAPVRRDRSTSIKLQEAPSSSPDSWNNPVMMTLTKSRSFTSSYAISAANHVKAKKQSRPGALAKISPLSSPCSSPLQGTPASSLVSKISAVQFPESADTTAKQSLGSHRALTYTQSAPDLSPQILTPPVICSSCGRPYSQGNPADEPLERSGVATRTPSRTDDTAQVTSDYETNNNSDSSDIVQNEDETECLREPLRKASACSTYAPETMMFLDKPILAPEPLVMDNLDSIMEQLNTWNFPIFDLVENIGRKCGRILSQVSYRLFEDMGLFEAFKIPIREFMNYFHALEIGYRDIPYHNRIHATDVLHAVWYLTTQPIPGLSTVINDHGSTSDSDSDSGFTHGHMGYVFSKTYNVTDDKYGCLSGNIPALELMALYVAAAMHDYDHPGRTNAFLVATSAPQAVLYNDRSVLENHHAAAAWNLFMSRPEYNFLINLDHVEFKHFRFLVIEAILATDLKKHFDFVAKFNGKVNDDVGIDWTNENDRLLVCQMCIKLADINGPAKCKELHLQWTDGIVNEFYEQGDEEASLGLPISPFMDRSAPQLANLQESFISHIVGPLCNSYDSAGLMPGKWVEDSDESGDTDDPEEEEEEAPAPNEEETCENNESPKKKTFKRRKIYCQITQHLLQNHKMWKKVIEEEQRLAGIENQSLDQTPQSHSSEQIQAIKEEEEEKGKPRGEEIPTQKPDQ
Chain of High affinity 3',5'-cyclic-AMP phosphodiesterase 7A (Q13946 whole entry): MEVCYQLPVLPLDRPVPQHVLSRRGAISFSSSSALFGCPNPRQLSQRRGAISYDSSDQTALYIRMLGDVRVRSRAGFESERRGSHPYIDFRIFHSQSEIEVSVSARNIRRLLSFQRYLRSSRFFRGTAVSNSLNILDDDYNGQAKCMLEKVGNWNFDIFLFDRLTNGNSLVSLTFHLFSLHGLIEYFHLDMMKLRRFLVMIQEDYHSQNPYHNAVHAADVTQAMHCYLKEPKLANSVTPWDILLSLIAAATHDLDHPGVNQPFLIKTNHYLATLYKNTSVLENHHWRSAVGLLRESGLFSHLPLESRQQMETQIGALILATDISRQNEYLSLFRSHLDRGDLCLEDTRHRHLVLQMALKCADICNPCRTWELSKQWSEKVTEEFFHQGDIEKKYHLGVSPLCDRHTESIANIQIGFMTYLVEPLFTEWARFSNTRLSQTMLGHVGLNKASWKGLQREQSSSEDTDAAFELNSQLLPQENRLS
Chain of Cone cGMP-specific 3',5'-cyclic phosphodiesterase subunit alpha' (P51160 whole entry): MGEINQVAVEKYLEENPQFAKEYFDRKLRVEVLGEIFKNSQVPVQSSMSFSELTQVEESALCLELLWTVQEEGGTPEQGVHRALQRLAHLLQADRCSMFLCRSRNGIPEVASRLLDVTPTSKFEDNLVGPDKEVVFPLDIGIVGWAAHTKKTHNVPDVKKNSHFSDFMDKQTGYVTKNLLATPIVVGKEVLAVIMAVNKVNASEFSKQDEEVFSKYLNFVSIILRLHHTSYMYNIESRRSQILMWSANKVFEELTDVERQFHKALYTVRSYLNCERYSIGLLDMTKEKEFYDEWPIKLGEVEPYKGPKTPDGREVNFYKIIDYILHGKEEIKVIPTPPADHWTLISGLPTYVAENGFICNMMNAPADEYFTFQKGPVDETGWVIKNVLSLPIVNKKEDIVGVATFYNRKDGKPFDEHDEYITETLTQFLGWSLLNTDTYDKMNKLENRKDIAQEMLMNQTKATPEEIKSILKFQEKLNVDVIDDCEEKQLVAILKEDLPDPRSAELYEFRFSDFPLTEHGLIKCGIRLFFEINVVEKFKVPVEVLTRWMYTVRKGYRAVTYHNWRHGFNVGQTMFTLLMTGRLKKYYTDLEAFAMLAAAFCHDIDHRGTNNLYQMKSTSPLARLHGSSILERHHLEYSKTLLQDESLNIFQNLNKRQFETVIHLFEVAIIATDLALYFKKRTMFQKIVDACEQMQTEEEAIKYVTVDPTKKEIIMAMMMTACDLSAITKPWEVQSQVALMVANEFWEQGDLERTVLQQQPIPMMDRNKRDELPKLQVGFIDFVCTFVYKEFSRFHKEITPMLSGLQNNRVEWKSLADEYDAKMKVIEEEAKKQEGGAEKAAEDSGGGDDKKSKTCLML
T3 sequence (Q9Y233 whole entry): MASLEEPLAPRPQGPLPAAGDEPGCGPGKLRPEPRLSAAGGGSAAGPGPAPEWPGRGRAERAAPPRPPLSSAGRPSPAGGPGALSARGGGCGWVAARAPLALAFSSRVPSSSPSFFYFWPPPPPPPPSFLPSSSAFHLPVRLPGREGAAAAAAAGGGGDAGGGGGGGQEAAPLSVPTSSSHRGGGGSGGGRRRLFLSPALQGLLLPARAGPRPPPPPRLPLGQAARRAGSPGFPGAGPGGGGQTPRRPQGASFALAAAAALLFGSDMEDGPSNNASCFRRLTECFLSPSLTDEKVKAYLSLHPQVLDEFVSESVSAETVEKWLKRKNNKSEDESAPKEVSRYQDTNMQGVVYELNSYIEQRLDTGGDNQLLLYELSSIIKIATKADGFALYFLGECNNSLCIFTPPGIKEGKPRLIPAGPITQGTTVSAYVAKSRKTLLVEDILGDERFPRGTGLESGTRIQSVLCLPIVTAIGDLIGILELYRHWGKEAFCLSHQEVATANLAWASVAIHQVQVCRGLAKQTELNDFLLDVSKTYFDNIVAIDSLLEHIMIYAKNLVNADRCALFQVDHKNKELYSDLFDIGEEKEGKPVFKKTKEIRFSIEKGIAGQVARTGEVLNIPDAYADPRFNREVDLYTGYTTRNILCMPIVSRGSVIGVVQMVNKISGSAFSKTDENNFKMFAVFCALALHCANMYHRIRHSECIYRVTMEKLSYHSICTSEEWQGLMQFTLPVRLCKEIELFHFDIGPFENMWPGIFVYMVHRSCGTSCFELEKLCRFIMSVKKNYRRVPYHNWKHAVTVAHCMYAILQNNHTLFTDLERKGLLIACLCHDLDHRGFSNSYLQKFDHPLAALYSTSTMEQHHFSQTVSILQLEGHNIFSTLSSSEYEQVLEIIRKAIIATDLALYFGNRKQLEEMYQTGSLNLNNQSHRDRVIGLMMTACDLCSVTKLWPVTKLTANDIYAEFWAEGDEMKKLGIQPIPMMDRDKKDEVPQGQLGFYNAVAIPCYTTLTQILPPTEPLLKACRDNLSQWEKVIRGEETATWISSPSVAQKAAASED
T6 sequence (P54750 whole entry): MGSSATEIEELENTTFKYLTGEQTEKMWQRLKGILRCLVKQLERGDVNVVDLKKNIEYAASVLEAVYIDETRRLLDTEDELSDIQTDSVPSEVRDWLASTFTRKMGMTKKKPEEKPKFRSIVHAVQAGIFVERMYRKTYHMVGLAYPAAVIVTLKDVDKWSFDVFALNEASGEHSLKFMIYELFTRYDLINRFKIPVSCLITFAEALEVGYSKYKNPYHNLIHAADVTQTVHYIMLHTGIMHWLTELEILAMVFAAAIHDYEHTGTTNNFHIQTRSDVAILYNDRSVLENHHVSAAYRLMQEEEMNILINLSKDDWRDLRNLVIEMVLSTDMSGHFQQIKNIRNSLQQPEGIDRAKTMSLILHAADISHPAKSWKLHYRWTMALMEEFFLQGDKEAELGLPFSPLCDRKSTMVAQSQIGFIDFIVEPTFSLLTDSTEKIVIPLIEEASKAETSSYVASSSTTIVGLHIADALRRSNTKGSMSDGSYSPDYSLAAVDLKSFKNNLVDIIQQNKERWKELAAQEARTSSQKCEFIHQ

COc1ccc(C2CC(C(C)(C)C)=NN2c2ccc(C(=O)O)cc2)cc1F (centres undefined)
pIC50 [1]: 6.23

COc1cc(F)c(C2CC(C(C)(C)C)=NN2c2ccc(C(=O)N3CCN(C)CC3)cc2)cc1F (centres undefined)
pIC50 [1]: 6.59

CCOc1c(F)cc(C2CC(C(C)(C)C)=NN2c2ccc(C(=O)O)cc2)cc1F (centres undefined)
pIC50 [1]: 6.70

CC(C)(C)C1=NN(c2ccc(C(=O)O)cc2)C(c2ccc(OC(F)(F)F)cc2)C1 (centres undefined)
pIC50 [1]: 5.00

COc1ccc(C2CC(c3ccccc3C)=NN2c2ccc(C(=O)N3CCOCC3)cc2)cc1 (centres undefined)
pIC50 [1]: 7.54

COc1ccc(C2CC(C(C)(C)C)=NN2c2ccc(C(=O)N3CCN(C)CC3)cc2)cc1 (centres undefined)
pIC50 [1]: 7.05

COc1ccc(C2CC(c3ccccc3C)=NN2c2ccc(C(=O)N3CCN(C)CC3)cc2)cc1 (centres undefined)
pIC50 [2]: < 5.00 | pIC50 [3]: 4.49 | pIC50 [4]: 4.87 | pIC50 [5]: < 5.00 | pIC50 [6]: < 5.00 | Ratio IC50 (Homo sapiens [7]): > 476 | pIC50 [8]: 4.90 | pIC50 [9]: < 5.00 | pIC50 [10]: < 5.00 | pIC50 [11]: < 5.00 | pIC50 [12]: < 5.00 | pIC50 [13]: < 5.00 | pIC50 [14]: < 5.00 | pIC50 [1]: 7.68 | pIC50 [15]: 4.94 | pIC50 [16]: 5.02 | Ratio IC50 (Homo sapiens [17]): 574 | pEC50 [18]: 4.74 | pIC50 [19]: 4.31

COc1cc(C2CC(C(C)(C)C)=NN2c2ccc(C(=O)N3CCN(C)CC3)cc2)ccc1F (centres undefined)
pIC50 [1]: 5.89

COc1ccc(C2CC(C(C)(C)C)=NN2c2ccc(C(=O)O)cc2)cc1Cl (centres undefined)
pIC50 [1]: 6.05

CCOc1c(F)cc(C2CC(C(C)(C)C)=NN2c2ccc(C(=O)N3CCN(C)CC3)cc2)cc1F (centres undefined)
pIC50 [1]: 6.89

COc1ccc(C2C3Cc4ccccc4C3=NN2c2ccc(C(=O)O)cc2)cc1 (centres undefined)
pIC50 [1]: 5.84

COc1ccc(C2CC(c3ccccc3C)=NN2c2ccc(C(=O)NCCO)cc2)cc1 (centres undefined)
pIC50 [2]: < 5.00 | pIC50 [3]: < 4.00 | pIC50 [4]: < 4.30 | pIC50 [5]: < 5.00 | pIC50 [6]: < 5.00 | Ratio IC50 (Homo sapiens [7]): > 29 | pIC50 [8]: 4.89 | pIC50 [9]: < 5.00 | pIC50 [10]: < 5.00 | pIC50 [11]: < 5.00 | pIC50 [12]: < 5.00 | pIC50 [13]: < 5.00 | pIC50 [14]: < 5.00 | pIC50 [1]: 6.47 | pIC50 [15]: 4.88 | pIC50 [16]: < 4.30 | Ratio IC50 (Homo sapiens [17]): 38.4 | pIC50 [19]: < 4.00

COc1ccc(C2CC(c3ccccc3C)=NN2c2ccc(C(=O)O)cc2)cc1F (centres undefined)
pIC50 [1]: 6.89

COc1cc(C2CC(C(C)(C)C)=NN2c2ccc(C(=O)O)cc2)ccc1F (centres undefined)
pIC50 [1]: 5.00

COc1cc(F)c(C2CC(C(C)(C)C)=NN2c2ccc(C(=O)O)cc2)cc1F (centres undefined)
pIC50 [1]: 5.00

CCCCNC(=O)c1ccc(N2N=C(C(C)(C)C)CC2c2ccc(OC)cc2)cc1 (centres undefined)
pIC50 [1]: 5.92

COc1ccc(C2CC(c3ccccc3O)=NN2c2ccc(C(=O)O)cc2)cc1 (racemic)
pIC50 [1]: 6.48

CCNC(=O)c1ccc(N2N=C(c3ccccc3)CC2c2ccc(OC)cc2)cc1 (centres undefined)
pIC50 [1]: 6.22

COc1ccc(C2CC(c3ccccc3C)=NN2c2ccc(C(=O)N3CCN(C)CC3)cc2)cc1F (centres undefined)
pIC50 [2]: < 5.00 | pIC50 [3]: < 5.00 | pIC50 [4]: < 5.00 | pIC50 [5]: < 5.00 | pIC50 [6]: < 5.00 | Ratio IC50 (Homo sapiens [7]): > 250 | pIC50 [8]: < 5.00 | pIC50 [9]: < 5.00 | pIC50 [10]: < 5.00 | pIC50 [11]: < 5.00 | pIC50 [12]: < 5.00 | pIC50 [13]: < 5.00 | pIC50 [14]: < 5.00 | pIC50 [1]: 7.40 | pIC50 [15]: < 5.00 | pIC50 [16]: < 5.00 | Ratio IC50 (Homo sapiens [17]): > 250 | pEC50 [18]: 4.86 | pIC50 [19]: < 5.00

COc1ccc(C2CC(C(C)(C)C)=NN2c2ccc(C(=O)N3CCN(C)CC3)cc2)cc1F (centres undefined)
pIC50 [1]: 7.70

COc1ccc(C2CC(c3ccccc3)=NN2c2ccc(C(=O)N3CCN(C)CC3)cc2)cc1 (centres undefined)
pIC50 [1]: 7.11

COc1ccc(C2CC(C(C)(C)C)=NN2c2ccc(C(=O)O)cc2)c(F)c1F (centres undefined)
pIC50 [1]: 7.22

COc1ccc(C2CC(c3ccccc3C)=NN2c2ccc(C(=O)O)cc2)cc1 (centres undefined)
pIC50 [1]: 6.30

CCCCNC(=O)c1ccc(N2N=C(c3ccccc3C)CC2c2ccc(OC)cc2)cc1 (centres undefined)
pIC50 [1]: 6.55

COc1ccc(C2CC(C(C)(C)C)=NN2c2ccc(C(=O)N3CCN(C)CC3)cc2)cc1Cl (centres undefined)
pIC50 [1]: 6.72

COc1c(F)cc(C2CC(C(C)(C)C)=NN2c2ccc(C(=O)O)cc2)cc1F (centres undefined)
pIC50 [1]: 7.05

COc1ccc(C2CC(C(C)(C)C)=NN2c2ccc(C(=O)N3CCN(C)CC3)cc2)c(F)c1F (centres undefined)
pIC50 [2]: < 5.00 | pIC50 [3]: < 5.00 | pIC50 [4]: < 5.00 | pIC50 [5]: < 5.00 | pIC50 [6]: < 5.00 | Ratio IC50 (Homo sapiens [7]): > 2500 | pIC50 [8]: < 5.00 | pIC50 [9]: < 5.00 | pIC50 [10]: < 5.00 | pIC50 [11]: < 5.00 | pIC50 [12]: < 5.00 | pIC50 [13]: < 5.00 | pIC50 [14]: < 5.00 | pIC50 [1]: 8.40 | pIC50 [15]: < 5.00 | pIC50 [16]: < 5.00 | Ratio IC50 (Homo sapiens [17]): > 2500 | pEC50 [18]: 5.39 | pIC50 [19]: < 5.00

COc1ccc(C2CC(c3ccccc3)=NN2c2ccc(C(=O)O)cc2)cc1F (centres undefined)
pIC50 [1]: 5.92

COc1ccc(C2C3COc4ccccc4C3=NN2c2ccc(C(=O)O)cc2)cc1 (centres undefined)
pIC50 [1]: 5.94

COc1ccc(C2CC(c3ccc(O)cc3)=NN2c2ccc(C(=O)O)cc2)cc1 (centres undefined)
pIC50 [1]: 5.60

CCCCNC(=O)c1ccc(N2N=C(C(C)(C)C)CC2c2ccc(OC)c(F)c2)cc1 (centres undefined)
pIC50 [1]: 6.39

COc1ccc(C2CC(c3cccc(C)c3)=NN2c2ccc(C(=O)O)cc2)cc1 (centres undefined)
pIC50 [1]: 5.81

CCCCNC(=O)c1ccc(N2N=C(c3ccccc3)CC2c2ccc(OC)cc2)cc1 (centres undefined)
pIC50 [1]: 6.39
